Assay results: ChEMBL document CHEMBL1125040, “Reversible inhibitors of the gastric (H+/K+)-ATPase. 1. 1-Aryl-4-methylpyrrolo[3,2-c]quinolines as conformationally restrained analogues of 4-(arylamino)quinolines” (J Med Chem, 1990)

Key:
Sus scrofa = species on record: Sus scrofa; assay: In vitro inhibition of [14C]-aminopyrine accumulation was determined in gastric vesicles of pig with outside vesicle pH 7; settings: Stomach
Rattus norvegicus [1] = assay: In vivo inhibition of rat gastric secretion was determined at a dose of 10 uM/kg; type: functional, Stomach
In short: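 Pentagastrin-stimulated lumen-perfused rats given a single iv bolus of 10 μmol/kg. Acid output measured in the gastric perfusate. Percent inhibition taken at peak inhibition relative to the secretory plateau immediately before dosing; mean of four rats ± SEM.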

[2] = pKa value was determined; type: physicochemical
Rattus norvegicus [3] = assay: In vivo antisecretory activity was determined for inhibition of gastric secretion in rat; type: functional; settings: Stomach
In short: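 Lumen-perfused rat stimulated with pentagastrin; compound given as iv bolus; acid output measured in gastric perfusate. Percent inhibition taken at peak inhibition versus secretory plateau just before dosing.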

Rattus norvegicus [4] = assay: In vivo antisecretory activity was determined for inhibition of gastric secretion in rat; rats died at doses giving less than 50% inhibition; type: organism-based, Stomach

Row | Structure (SMILES) | IC50 (Sus scrofa) [nM] | pKa [2] | Inhibition (Rattus norvegicus [1]) [%] | ED50 (Rattus norvegicus [3]) [µmol/kg] | ED50 (Rattus norvegicus [4])
1 | Cc1cc(O)ccc1N1CCc2c(C)nc3ccccc3c21 | – | – | 41 | – | –
2 | COc1ccc2[nH]c([S+]([O-])Cc3ncc(C)c(OC)c3C)nc2c1 (centres undefined) [OMEPRAZOLE] | – | – | – | 0.45 | –
3 | COc1ccccc1N1CCc2c(C)nc3c(OC)cccc3c21 | 230 | – | – | – | Toxic
4 | COc1cccc2c3c(c(C)nc12)CCN3c1ccccc1 | 84 | – | 17 | – | Toxic
5 | Cc1ccccc1N1CCc2c1c1ccccc1[n+]([O-])c2C | – | – | 40 | – | –
6 | Cc1cccc(C)c1N1CCc2c(C)nc3ccccc3c21 | – | – | 18 | – | –
7 | COc1ccc(N2CCc3c(C)nc4c(OC)cccc4c32)c(C)c1 | – | – | 45 | – | –
8 | Cc1ccccc1-n1nnc2cnc3ccccc3c21 | > 30000 | – | – | – | –
9 | COc1cccc2c3c(c(C)nc12)CCN3Cc1ccccc1 | 1600 | – | 0 | – | Toxic
10 | Cc1nc2c(OCc3ccccc3)cccn2c1CC#N | 13 | – | – | 0.31 | –
11 | Cc1ccccc1N1CCc2c(C)nc3c(F)cccc3c21 | – | – | 26 | – | –

Continued, in another order:

Row | IC50 (Sus scrofa) [nM] | pKa [2] | Structure (SMILES) | Inhibition (Rattus norvegicus [1]) [%] | ED50 (Rattus norvegicus [3]) [µmol/kg] | ED50 (Rattus norvegicus [4])
12 | 61 | – | Cc1ccccc1N1CCc2c(C)nc3c(O)cccc3c21 | 23 | – | –
13 | 34 | 7.4 | COc1cccc2c1nc(C)c1ccn(-c3ccccc3C)c12 | 48 | 7.1 | –
14 | 37 | – | CCOC(=O)c1cnc2c(OC)cccc2c1Nc1ccccc1C | – | 8.2 | –
15 | 2400 | – | COc1cccc2c3c(c(C)[n+](C)c12)CCN3c1ccccc1C | – | – | –
16 | > 30000 | – | Cc1ccccc1-n1c(S)nc2cnc3ccccc3c21 | – | – | –
17 | 110 | – | COc1cccc2c3c(cnc12)CCCN3c1ccccc1C | 21 | – | –
18 | 28 | – | Cc1ccccc1N1CCc2c(C)nc3ccccc3c21 | 42 | – | –
19 | 28 | – | Cc1ccccc1N1CCc2c(C)nc3c(C)cccc3c21 | 43 | – | –
20 | 26 | – | COc1ccc(N2CCc3c(C)nc4ccccc4c32)c(C)c1 | 51 | – | –
21 | 36 | 9.5 | COc1cccc2c3c(c(C)nc12)CCN3c1ccccc1C | – | 19.8 | –
22 | 2230 | – | Cc1ccccc1-n1cnc2cnc3ccccc3c21 | – | – | –
